# TRPC4 act: opens the mouse TRPC4 cation channel. B-score at 10 µM. Q9QUQ5. hit rate 0.49% among 310,000. AID 2237. HEK293 TRPC4beta/mu-opioid, Fluo4 calcium fluorescence; stronger effect = higher value;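 active = B-score above 5 SD of library B-scores, and initial fluorescence ratio not above library mean plus 5 SD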;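 note: positive B-score marks a calcium rise read as TRPC4 activation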
#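 Assay system: HEK293 stable line with TRPC4beta plus mu-opioid receptor; schedule: 45 min room-temperature Fluo4 loading, 110 s read; technique: kinetic Fluo4 calcium fluorescence; evaluation: integrated baseline-normalised fluorescence ratio, converted to per-well B score; controls: buffer (low) and maximal DAMGO (high)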
# TRPC6 act: mouse TRPC6 channel activation; Q61143; HEK293-TRPC6 membrane potential dye fluorescence; stronger effect = higher value; B-score at 10 µM; hit rate 0.13% among 310,000; AID 2550;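 active = B-score of the integrated fluorescence ratio above library mean plus 3 SD, and starting fluorescence ratio within library mean plus 5 SD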;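 note: higher score means more depolarization so channel activation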
# TRPC4 PAM: allosterically enhances the mouse TRPC4 cation channel; HEK293 TRPC4beta/mu-opioid, DAMGO EC20, Fluo-4 Ca2+ flux; stronger effect = higher value; hit rate 0.42% among 310,000; B-score at 10 µM; AID 2227; Q9QUQ5;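 active = B-score of calcium response area above 5 SD of library B-scores, with initial fluorescence ratio within 5 SD of library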;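 note: B-score of integrated fluorescence ratio over time as area under calcium response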
# TRPC6 inhibitor: inhibitors of mouse TRPC6 channel. Q61143. HEK293-TRPC6, membrane potential dye, ACh-evoked depolarization; stronger effect = lower value. B-score at 10 µM. hit rate 1.1% among 310,000;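 active = B-score under library mean minus 3 SD, initial fluorescence not abnormally high, positive integrated signal ratio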;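 note: B-score derived from integrated fluorescence ratio over the kinetic read; more negative B-score means stronger inhibition of depolarization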
# TRPC4 inh: TRPC4 (mouse) channel inhibition; HEK293 TRPC4beta/mu-opioid, DAMGO-evoked Fluo4 calcium flux; stronger effect = lower value; B-score at 10 µM; hit rate 0.39% among 300,000; AID 2247;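 active = B-score over 3 SD under the library average, no early fluorescence shift, positive overall ratio signal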
#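 Assay system: Stable TRPC4beta/mu-opioid receptor HEK293 cells | Reagent: DAMGO in two steps, submaximal then maximal | Compound dosing: Single concentration per test compound | Signal: Fluo4 Ca2+ flux fluorescence | Evaluation: Per-well B score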
# * = called active by the depositor; i = inactive; ! = a repeat was not active. In the library only some 2.3% were active in any assay of this set; here they are far more common.
SMILES,TRPC4 act,TRPC6 act,TRPC4 PAM,TRPC6 inhibitor,TRPC4 inh
CC(=O)N1CCc2cc(Br)cc(S(=O)(=O)NCCCN(C)Cc3ccccc3)c21,119*,i,i,i,i
CCCc1ccc(/C=C2\C(=O)c3ccccc3C(O)=C2C(=O)OCC)cc1,i,i,i,i,i
CCC(C)N(C(=O)Cn1nnc2ccccc21)C(C(=O)Nc1ccc(F)cc1)c1cccc(OC)c1 (stereo not given),i,14*,i,i,i
Nc1ccc(C(=O)N/N=C2\CCCc3c2[nH]c2ccccc32)cc1,i,i,i,i,i
CCCN1C2CCCC1CC(NC(=O)Nc1ccc(C(C)C)cc1)C2 (stereo not given),i,i,i,i,i
CCC(C)(C)c1ccc(OCCCC[n+]2cccc(C)c2C)c(C(C)(C)CC)c1,i,i,i,-5.3*,i
COc1ccc(N(C(=O)CNC(=O)c2ccco2)C(C(=O)NCC2CCCO2)c2ccccc2)cc1 (stereo not given),i,i,11*,i,i
COc1ccc(C)c(NC(=O)NCCc2cnc[nH]2)c1,129*,i,i,i,i
C=C(C)CN(CC)c1nc(N)c2c(N)nc3c(c2c1C#N)CC(=O)N3C12CC3CC(CC(C3)C1)C2,i,i,i,i,i
COc1ccc2c(c1)C(=O)N(Cc1ccccc1)C(=O)C2(C)C,i,i,i,i,i
CCCCC1=CC2=CC(=O)C(C)(OC(=O)c3ccc(Cl)nc3)C(=O)C2=CO1 (stereo not given),i,i,i,i,i
Cc1ccc(C2N(c3cccc(Cl)c3)C(=O)C3CCCN32)o1 (stereo not given),i,i,33*,i,i
COc1ccc(C(=O)C2CCCN(Cc3cccn3-c3nccs3)C2)cc1F (stereo not given),i,i,i,i,i
CCCc1nc(SC2CCCC2)c2c(=O)n(C)c(=O)n(C)c2n1,i,i,i,i,-5*
CN1C(=O)CSC1=NC12CC3CC(CC(C3)C1)C2,i,i,i,i,-6*
Cc1cc(N2CCN(c3ccccc3)CC2)nc2ccccc12,i,i,i,i,i
CCC(=O)Nc1cc(Cl)ccc1C(=O)O,i,i,i,i,i
O=c1c2ccccc2oc2cc(-c3ccc4[nH]ccc4c3)ccc12,i,i,i,i,i
CN(C)CC/C=C1\c2cc(Cl)ccc2Sc2cc(F)c(F)cc21,i,i,i,-5.5*,i
O=C(C1CCCO1)N1CCN(C(=S)Nc2ccccc2F)CC1 (stereo not given),i,i,i,i,i
CCOc1ccc(Nc2nc(N)c3ccccc3n2)cc1,i,i,i,i,i
CSc1ccc(CCNC(=O)c2cccc3c2C(=O)N(C2CCCCC2)C3)cc1,i,i,i,i,i
Cc1ccn2c(NC3CCCC3)c(-c3cccs3)nc2c1,i,i,i,i,-6*
CCN(c1ccc(C)cc1)S(=O)(=O)c1nnc(NC(=O)c2ccco2)s1,i,i,i,i,i
CCc1ccc(NC2=NCC(c3ccccc3)S2)cc1 (stereo not given),i,i,12*,i,i
SMILES,TRPC4 act,TRPC6 act,TRPC4 PAM,TRPC6 inhibitor,TRPC4 inh
CCN1C(=O)c2cccc3c(S(=O)(=O)Nc4ccccc4OC)ccc1c23,76*,i,i,i,i
CN1CCN(S(=O)(=O)c2ccc(NC(=O)c3cccc(F)c3)cc2)CC1,i,i,i,i,i
CCOc1cc(/C=N/NC(=O)c2ccc(CN3CCOCC3)cc2)ccc1OC,i,i,i,i,i
CCOc1ccc(CCNC(=O)c2ccc3c(=O)[nH]c4c(C(=O)NC(C)C)sc(=S)n4c3c2)cc1,i,i,18*,i,i
CCN(C(=O)c1nn(-c2ccc(OC)cc2)c(=O)c2c1c1ccccc1n2C)c1ccc(OC)cc1,i,i,i,i,i
CC1(C)Cc2c(cnn2-c2ccc(F)cc2)C(NC(=O)CN2CCCCC2=O)C1 (stereo not given),i,i,i,i,i
Cc1cc(/C=C2/C(=O)N(C)C(=S)N2C)ccc1N1CCCC1,i,i,i,i,i
Cc1ccc2nc(C(=O)N3CCc4c([nH]c5ccccc45)C3c3ccccn3)cn2c1 (stereo not given),81*,i,i,i,i
COc1cc(CN2CCC(CO)(CCOc3ccccc3)CC2)cc(OC)c1,i,i,i,i,-5*
C=CCNC(=S)N1CCN(c2ccccc2Cl)CC1,i,i,i,i,i
COc1ccc(NC(=O)CCc2nnc3ccc(NCc4ccco4)nn23)cc1OC,i,i,i,i,i
COc1ccc(C2CC(c3ccc(OC)cc3OC(C)=O)=NN2C(=O)c2ccccc2)cc1 (stereo not given),i,i,11*,i,i
Cc1cc(N2CCOCC2)nc(NCc2ccccc2)n1,i,i,i,i,i
Cc1cccn2c(=O)c3cc(C(=O)N(C)C)n(C)c3nc12,i,i,25*,i,i
CCCN1CCC(NC(=O)CCc2nnc(Cc3cc(OC)ccc3OC)o2)CC1,55*,i,10*,i,i
Cc1ccc(NC(=O)CN(C)S(=O)(=O)c2ccc3c(c2)n(C)c(=O)c(=O)n3C)cc1,i,i,i,i,i
Cc1cc(C)n2nc(-c3ccc(Cl)cc3)cc2n1,i,i,i,i,i
O=C(N/N=C/c1ccc2c(c1)OCO2)c1ccc2ccccc2n1,i,i,i,i,i
CCOC(=O)C1=C(C)NC(C)=C(C(=O)OCC)C1c1cccs1,i,i,i,i,i
N=c1n(Cc2ccccc2)c2ccccc2n1CC(O)COc1ccc(Cl)cc1Cl (stereo not given),i,i,12*,i,i
CSc1nc(SCC(=O)NCc2ccco2)c2c3c(sc2n1)CN(C)CC3,i,i,i,i,i
O=C(c1ccc(S(=O)(=O)Nc2ccccc2)cc1)N1CCCC(C(F)(F)F)C1 (stereo not given),54*,i,i,i,i
COC(=O)Cn1c2ccc(Cl)cc2c2nc(C)sc21,i,i,i,i,i

# Compound activity deposited in PubChem by Johns Hopkins Ion Channel Center.
